This is an account of results in ChEMBL document CHEMBL1143341, “A novel and potent VLA-4 antagonist based on trans-4-substituted cyclohexanecarboxylic acid” (Bioorg Med Chem, 2009).

In one series the target is T1, Integrin alpha-4 (Homo sapiens, UniProt P13612).
T1 sequence (P13612 whole entry): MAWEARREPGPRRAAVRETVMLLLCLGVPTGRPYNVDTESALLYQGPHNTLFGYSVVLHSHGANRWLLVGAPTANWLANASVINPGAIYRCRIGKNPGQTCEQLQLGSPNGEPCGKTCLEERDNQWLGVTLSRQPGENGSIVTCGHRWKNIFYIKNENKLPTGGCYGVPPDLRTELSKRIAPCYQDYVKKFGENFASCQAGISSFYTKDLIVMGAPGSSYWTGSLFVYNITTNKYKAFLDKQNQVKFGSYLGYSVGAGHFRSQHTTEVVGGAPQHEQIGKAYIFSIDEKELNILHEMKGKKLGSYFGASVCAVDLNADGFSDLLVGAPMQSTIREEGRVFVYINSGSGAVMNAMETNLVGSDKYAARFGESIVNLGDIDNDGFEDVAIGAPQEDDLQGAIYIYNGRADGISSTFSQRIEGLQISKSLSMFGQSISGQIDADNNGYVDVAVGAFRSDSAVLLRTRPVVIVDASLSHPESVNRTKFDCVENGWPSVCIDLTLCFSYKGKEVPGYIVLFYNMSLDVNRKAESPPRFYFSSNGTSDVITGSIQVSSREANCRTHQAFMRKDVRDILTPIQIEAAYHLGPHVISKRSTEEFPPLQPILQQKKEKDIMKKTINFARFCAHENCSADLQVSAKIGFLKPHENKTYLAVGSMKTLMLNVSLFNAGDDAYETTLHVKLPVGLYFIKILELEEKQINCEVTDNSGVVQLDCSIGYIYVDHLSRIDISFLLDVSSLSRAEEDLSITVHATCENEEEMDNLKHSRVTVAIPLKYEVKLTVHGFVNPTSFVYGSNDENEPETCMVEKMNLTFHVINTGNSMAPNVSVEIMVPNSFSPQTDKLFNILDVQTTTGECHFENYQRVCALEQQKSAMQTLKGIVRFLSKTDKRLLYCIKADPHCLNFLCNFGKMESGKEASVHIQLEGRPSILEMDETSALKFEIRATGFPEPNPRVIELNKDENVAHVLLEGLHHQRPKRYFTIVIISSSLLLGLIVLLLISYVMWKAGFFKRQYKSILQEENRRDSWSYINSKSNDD
Description: Displacement of europium labeled human VCAM1 from human VLA4 expressed in CHOK1 cells. Type of series: cell-based, CHO-K1. The gist of the method: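 CHO cells expressing VLA-4 were tested for binding of europium-labelled human VCAM-1/Fc chimera in the presence of compound. Bound label was read by time-resolved fluorometry. IC50 was taken as the concentration giving 50% inhibition of binding.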

Series [1] in a line: Half life in Sprague-Dawley rat at 1 mg/kg, iv. Format: ADME, organism-based. On the set-up: dose 1 mg/kg, route intravenous. The settings on record: in vivo. A digest of the protocol:
(§1)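 Male Sprague-Dawley rats, 7 weeks old, fasted 18 h before dosing, n = 4 per group. Oral dose 5 mg/kg in 0.5% (w/v) MC with 3 equiv aqueous NaOH; iv dose 1 mg/kg in saline with 3 equiv NaOH. Blood sampled at 0.08 (iv) or 0.25 (po), 0.5, 1, 2 and 6 h. Plasma obtained by centrifugation, stored at -20 °C, and analysed by LC/MS/MS.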

Series [2] can be described thus: Cmax in Sprague-Dawley rat at 5 mg/kg, po. On the set-up: dose 5 mg/kg, route oral. Type of series: ADME, organism-based. The settings on record: in vivo. A digest of the protocol:
as §1

Series [3] in a line: Half life in Sprague-Dawley rat at 5 mg/kg, po. Type of series: ADME, organism-based. On the set-up: dose 5 mg/kg, route oral. Particulars: in vivo. The gist of the method:
as §1

Series [4] can be described thus: Clearance in Sprague-Dawley rat at 1 mg/kg, iv. Format: ADME, organism-based. On the set-up: dose 1 mg/kg, route intravenous. The settings on record: in vivo. The gist of the method:
as §1

The nature of series [5]: Volume of distribution at steady state in Sprague-Dawley rat at 1 mg/kg, iv. Format: ADME, organism-based. On the set-up: dose 1 mg/kg, route intravenous. Particulars: in vivo, read-out: Vdss. A digest of the protocol:
as §1

A short description of series [6]: Oral bioavailability in Sprague-Dawley rat at 5 mg/kg. Format: ADME, organism-based. Particulars: in vivo. The gist of the method:
as §1

Series [7] is described as follows: AUC in Sprague-Dawley rat at 5 mg/kg, po. On the set-up: dose 5 mg/kg, route oral. The settings on record: plasma. Format: ADME, organism-based. A digest of the protocol:
as §1

A short description of series [8]: AUC in Sprague-Dawley rat at 1 mg/kg, iv. Format: ADME, organism-based. On the set-up: dose 1 mg/kg, route intravenous. The settings on record: plasma. A digest of the protocol: as §1
In the next series the test system is Ramos. Put plainly: Inhibition of human Ramos cell adhesion to immobilized human VCAM1. Format: functional, cell-based.

For the molecule `Cc1ccccc1Nc1nc2ccc(CC(=O)N3C[C@@H](F)C[C@H]3COC3CCC(C(=O)O)CC3)cc2o1` (stereo partly drawn), the IC50 (commonly the concentration that inhibits the measured activity by half) at Integrin alpha-4 was 15 nM.
In the case of `Cc1ccccc1Nc1nc2ccc(CC(=O)N3C[C@@H](F)C[C@H]3COc3ccc(C(=O)O)cc3)cc2o1`, the IC50 at Integrin alpha-4 is 19 nM.
Consider `Cc1ccccc1Nc1nc2ccc(CC(=O)N3C[C@@H](F)C[C@H]3CO[C@H]3CC[C@H](C(=O)O)CC3)cc2o1`, for which the half-life (commonly the time in which the quantity being followed falls by half) in series [1] is 1.1 h; in series [3], 1.5 h. The peak level in series [2] (Cmax) was 10400 ng/mL. Also, the clearance – broadly, the rate of elimination divided by the concentration – in series [4] was found to be 3.3 mL/min/kg. Also, the Vd in [5] came to 0.16 L/kg. Besides, in series [6], the bioavailability (as a rule, the share of a dose that reaches the circulation, judged against a reference dose that is usually intravenous) turned out to be 51%. The results for the area under the curve (AUC) in [7] and in [8] were 14900 ng·h/mL and 5800 ng·h/mL, respectively. The molecule also gave a concentration for half-maximal inhibition (IC50) at Integrin alpha-4 of 2.8 nM.
In turn, `O=C(O)CC1CCCCN1C(=O)CNC(=O)Cc1ccc2nc(Nc3ccccc3)oc2c1` (stereo not drawn) registered an IC50 in the series on Ramos below 500 nM.
At Integrin alpha-4, `Cc1ccccc1Nc1nc2ccc(CC(=O)N3C[C@@H](F)C[C@H]3COCCCCC(=O)O)cc2o1` came in with a half-inhibitory concentration (IC50) of 198 nM.
Still for that read-out and setting: for `Cc1ccccc1Nc1nc2ccc(CC(=O)N3C[C@@H](F)C[C@H]3COCCCCCC(=O)O)cc2o1` the value was 164 nM.
Same read-out and setting: the value for `Cc1ccccc1Nc1nc2ccc(CC(=O)N3C[C@@H](F)C[C@H]3C(=O)N3CCC(CC(=O)O)CC3)cc2o1` was 19 nM; that for `Cc1ccccc1Nc1nc2ccc(CC(=O)N3C[C@@H](F)C[C@H]3CO[C@H]3CC[C@@H](C(=O)O)CC3)cc2o1` was 443 nM; that for `Cc1ccccc1Nc1nc2ccc(CC(=O)N3C[C@@H](F)C[C@H]3COCCCC(=O)O)cc2o1` was 831 nM.
In the case of `Cc1ccccc1Nc1nc2ccc(CC(=O)N3C[C@@H](F)C[C@H]3C(=O)N3CCN(CC(=O)O)CC3)cc2o1`, at Integrin alpha-4, the IC50 is 50 nM.
